Measurements reported in the EternaBench riboswitch data.

Test system: MS2 coat protein
Assay: apparent Kd, MS2 coat protein; higher = weaker binding; RNA-MaP array; FMN 200 µM where present
In short: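 Two titrations, one without ligand and one with constant ligand, were run with SNAP-549-labelled MS2 coat protein from 0.7 or 1.5 nM, doubling to 3 µM. The targets were designs transcribed by stalled E. coli RNA polymerase on Illumina sequencing-chip clusters, in 100 mM Tris-HCl pH 7.5, 80 mM KCl, 4 mM MgCl2, BSA, DTT, yeast tRNA and Tween-20. The apparent Kd is the median of filtered per-cluster binding-curve fits, with green signal normalised to red-channel RNA signal and control-cluster median Fmax.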

[1] = designed as: OFF switch for flavin mononucleotide, no ligand
[2] = ligand present: flavin mononucleotide, designed as: OFF switch for flavin mononucleotide
[3] = designed as: ON switch for flavin mononucleotide, no ligand
[4] = ligand present: flavin mononucleotide, designed as: ON switch for flavin mononucleotide

Sequence	apparent Kd [1]	apparent Kd [2]	apparent Kd [3]	apparent Kd [4]
UUUUAACAUGAGGAUCACCCAUGUGAGGAUAUCGAAAUUUAUAUUUAUAUUAAUUUAUCGAGAAGGCACAUUUU	149 nM	164 nM	–	–
CCAGGCUUCGAGAAGGACAUGAGGAUCACCCAUGUGCGUGUGAAGCAGCCGUGAGGCUGCAUCAUGUAGGAUAUCGGAGUCUGU	72.2 nM	391 nM	–	–
UUUAUUUAGGCAGGAUAUACAUGUAUAUAUAAUUUUUUAUAUAUUAUUACAUGAGGAUCACCCAUGUAGAAGGGCCUUAUUAUA	41.9 nM	54.7 nM	–	–
CUGUUAUUGAUCCAUUUUUUCAACAUGAGGAUCACCCAUGUGCAGGAUAUCUUGUUUAUUUUCAUCGAGAAGGGCAUAUUCACG	159 nM	196 nM	–	–
ACUCUGCGAGGAUAUACAUGAGGAUCACCCAUGUGCGAGUUACUUGUGAGGUCGGUUGGUAGAAGGCGCGGAGA	99.4 nM	134 nM	–	–
UUAAAUCAUGUAGGAUAUGCAUGGCGAAGCUACGCAGAAGGACAUGAGGAUCACCCAUGUUCUAGCUACCGAGUUCGGUGGCAA	20.2 nM	83.8 nM	–	–
AUAAGUGAAAGCUAAAGAUUAGCCGAGGAUAUACAUGAGGAUCACCCAUGUAAGGGUCGCCUUCUGUAGAAGGCGGCGGUCUAG	40.5 nM	76.5 nM	–	–
GGGAAGUGAGGAUAUGCUGCUCGUCACUUGCGUGAUGAGUAGCAGAAGGUACAUGAGGAUCACCCAUGUAAAAA	29.6 nM	19 nM	–	–
CAAUUUUGGAGUUCGUAUCGAUACAUGAGGAUCACCCAUGUAAAGGAUAUGAUCUAGUUUUUAGAUCAGAAGGUUACAUAGGCG	54.9 nM	25.8 nM	–	–
UGAGCCGGCACUGAGGAUAUUCAUAUUUAAACAUGAGGAUCACCCAUGUAGGCCAGAAGGCCUUGGGAGAAGGCAGGUCGGCUCU	–	–	399 nM	24.6 nM
AAGGAUCGAGGAUAUACAUAGAUACAGAUACAUGUAGACCUACAUGAGGAUCACCCAUGUAGAAGGCGAUCCUA	22.4 nM	54.7 nM	–	–
AAUAACAGAGGAUAUACUAUUUUAUGUGUUUGUUAUUUUGAACAUGAGGAUCACCCAUGUAGAAGGCUGAGUAA	28.8 nM	28.9 nM	–	–
UGUCUUUGCACAGGAUAUCAUACAUGAGGAUCACCCAUGUCUAUAAAACAAUGAGAAGGGUGCGUGAUGUGGGCUGCUAUAGCG	–	–	24.7 nM	8.3 nM
AAUUUACAGCUAGGAUAUACAUGAGGAUCACCCAUGUAAUGAUUGGAUCUUAUGAUCGUAUCAGUGUAGAAGGAGCAAAUAAGA	13.4 nM	28.4 nM	–	–
AUCAGCUCGUCAGGAUAUGCGUCACUGCGUCAGCAGUGUGGUAAGAUCACAUGAGGAUCACCCAUGUAGAAGGGACGAGCUGAU	9.59 nM	88.2 nM	–	–
UAUAUAUAGUAAGGAUAUGUAAUUAUUUUAUACACAGAAGGUACUGACAUGAGGAUCACCCAUGUUUUAGUGUGGGCAUGUAGA	55.3 nM	86.5 nM	–	–
AACGAGGCAGGAUAUACAUGAGGAUCACCCAUGUGCUUGCAUGGCGUGGGAAGUCAACGUAGAAGGGCCAUGCC	75.7 nM	89.4 nM	–	–
GAAUGUUGGCUAGGAUAUGCAUUUUGAGAGGUAGCAGAAGGAGCGCACAUGAGGAUCACCCAUGUUAGCAUUGGGCGUCUCUCA	5.76 nM	16.3 nM	–	–
CUCUAUCAUGUAGGAUAUGCGUGGCGAAGCUAUGCAGAAGGACAUGAGGAUCACCCAUGUCUUUCUGUCUGCGGACGGACAGGG	33.1 nM	69.2 nM	–	–
GCGUUUUAUGCAGGAUAUUGUAAUUUAUUACUACAAGAAGGGCAAUACAUGAGGAUCACCCAUGUCAGCAUGGUAUUAAAGUUC	37.6 nM	42.8 nM	–	–
UGGUGUGAAGGAUAUACAUGAGGAUCACCCAUGUAUGUGGUGUGUGUUGAGGUGGAGGGUAGAAGGUCAGGUGG	38.2 nM	39.5 nM	–	–
UUUGCAUUCCGAGGAUAUUCAUAUAAUAAAUAAACAUGAGGAUCACCCAUGUGGCGAUAGCCUAGGGAGAAGGCGGUUUGCUUU	–	–	87.7 nM	29.6 nM
UGAAAUCAUGUAGGAUAUGCAUGGCGAAGCUACGCAGAAGGACAUGAGGAUCACCCAUGUUAUAGCUACCCAGUUCGGUGGCAC	46 nM	136 nM	–	–
